Bioassay records (PubChem)
Most compounds without a hit are left out; they make up all but 2.5% or so of the library.
NR2E3 ag-1 – activates human NR2E3 receptor; 360,000 compounds, 0.35% hits; inhibition of corepressor binding, % at 3.98 µM; AID 602229; CHO-S Gal4-NCOR/VP16-NR2E3 two-hybrid, luciferase; Q9Y5X4;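 active = inhibition above the mean of all tested compounds plus 3 SD, cut at about 70% in these data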;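 also: 0% = DMSO with NR2E3 transfected cells and 100% = cells lacking NR2E3 construct; higher means lower luciferase signal from less NR2E3 corepressor binding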
NadD inh – inhibitors of Staphylococcus aureus NadD; 360,000 compounds, 0.78% hits; purified NadD enzyme, colorimetric absorbance read-out; inhibition, % at 20 µM; in the data active = inhibition above about 26%
bovine MsrA act – bovine methionine sulfoxide reductase A activation; purified bovine MsrA, absorbance read-out; activation, % at 10.6 µM; 360,000 compounds, 0.3% hits; AID 602163; in the data active = activation above about 7.5%;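 also: 0% = vehicle and 100% = reference activator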
NR2E3 ag-2 – agonists of human nuclear receptor NR2E3; 320,000 compounds, 0.12% hits; GST-NR2E3/biotin-RetCOR TR-FRET, 1536-well; inhibition of corepressor binding, % at 4.78 µM; Q9Y5X4; AID 2300;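 active = percent inhibition above the cutoff of mean plus 3 SD of all tested compounds, set per screening campaign, cut at about 20% in these data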;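 also: 0% = DMSO wells and 100% = biotin wells as full block of FRET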
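Test system – NR2E3–RetCOR corepressor complex · Quantity – NR2E3 fusion 1.35 nM · Buffer or medium – Tris pH 7.5 · Incubation – Compound–protein incubation for 5 h at 4 °C · Technique – TR-FRET, Eu(K)-anti-GST donor, streptavidin-D2 acceptor, ex 340, em 617/671 nm · Evaluation – percent inhibition of 671/617 nm emission ratio versus biotin and DMSO controls · Plate – 1536-well format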
GalR3 antag – blocks the human galanin receptor 3; 360,000 compounds, 0.44% hits; O60755; inhibition, % at 3 µM; HEK293 GalR3-CNG cAMP membrane potential fluorescence; galR3 body fused to GalR1 C-terminus;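 active = inhibition above the screen-wide average plus 3 SD, cut at about 13% in these data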;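 also: forskolin and galanin both at EC90 stimulate the cells; cAMP rise reported by CNG channel membrane potential dye signal; 0% = forskolin plus galanin with DMSO and 100% = forskolin alone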
Target sequence (O60755 1-299 limits assumed): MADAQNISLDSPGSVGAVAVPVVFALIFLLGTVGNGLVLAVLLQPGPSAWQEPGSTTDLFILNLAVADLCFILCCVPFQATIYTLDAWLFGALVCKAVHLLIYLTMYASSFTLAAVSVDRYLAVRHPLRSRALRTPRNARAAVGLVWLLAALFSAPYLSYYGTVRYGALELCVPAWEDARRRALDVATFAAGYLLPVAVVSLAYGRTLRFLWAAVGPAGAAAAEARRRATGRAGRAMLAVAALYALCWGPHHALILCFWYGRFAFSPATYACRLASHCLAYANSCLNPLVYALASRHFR
MsrA inh – inhibits bovine methionine sulfoxide reductase A. purified bovine MsrA, absorbance read-out. inhibition, % at 15.5 µM. 360,000 compounds, 0.75% hits. AID 651718; in the data active = inhibition above about 4.5%;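 also: 0% = vehicle wells with enzyme and 100% = reference inhibitor wells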
GalR3 antag conf – GalR3 (human) antagonism, confirmation; shares compounds with GalR3 antag; HEK293 GalR3 CNG cAMP biosensor, membrane potential fluorescence; galR3 fused to GalR1 carboxy tail; challenged with forskolin and galanin at EC90; inhibition, % at 3 µM; 1,600 compounds, 59% hits; AID 652245;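 active = inhibition above the primary screen's cutoff, the mean inhibition of all screened compounds plus 3 SD, cut at about 13% in these data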;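 also: 0% = forskolin plus galanin and 100% = forskolin alone with DMSO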
HEK-CNG parental – acts as nonspecific agonist in parental HEK-CNG cells | shares compounds with GalR3 antag | HEK293-CNG parental cells, cAMP membrane potential fluorescence; normalised: DMSO wells 0%, forskolin wells 100% | activation, % at 3 µM | 1,600 compounds, 10% hits | AID 652268; in the data active = activation above about 1.3%
An asterisk follows results filed as active; · = no result shown.

SMILES	NR2E3 ag-1	NadD inh	bovine MsrA act	NR2E3 ag-2	GalR3 antag	MsrA inh	GalR3 antag conf	HEK-CNG parental
CC(c1nccs1)N(C)c1nc2nonc2nc1NC1CC1 (stereo not given)	2	2	-2	-3	-3	4	·	·
CCOc1cccc(=O)c2c(C)oc(C)c12	18	2	-11	2	-7	0	·	·
O=C(NCCO)c1ccc2nc(-c3ccco3)c(-c3ccco3)nc2c1	5	-1	-1	10	-2	1	·	·
CCC(C)N1CCN(S(=O)(=O)c2ccc3ccccc3c2)CC1 (stereo not given)	-3	-5	-1	1	-12	-1	·	·
Cc1ccc(C2NC(=S)N3C(c4ccc(C)cc4)NC(=S)N23)cc1 (stereo not given)	-24	-1	-2	·	-5	2	·	·
COc1ccc(C(=O)N/N=C(\C)CC(=O)Nc2ccc3c(c2)OCO3)cc1	-13	1	-3	0	-6	-1	·	·
O=C(Nc1ccncc1)c1ccc2c(c1)C(=O)N(C1CCCCC1)C2=O	11	2	-1	-1	46*	-1	57*	-1
Cc1cccc(NC(=O)c2nc[nH]c2C(=O)NCc2ccccc2)c1	-26	1	-6	4	-4	-1	·	·
CCOC(=O)C1CCCN(C(=O)c2ccccc2[N+](=O)[O-])C1 (stereo not given)	-19	-2	-2	-2	55*	0	3	0
C[n+]1c2n(c3ccccc31)N=C(c1cc(C(C)(C)C)c(O)c(C(C)(C)C)c1)CS2	-4	8	0	3	19*	-1	30*	17*
COc1ccc(CC2(CO)CCN(Cc3cccnc3)CC2)cc1	-25	4	-1	1	-2	2	·	·
CC(CCc1ccccc1)NC(=S)NC(=O)c1ccco1 (stereo not given)	11	-5	-5	-3	-7	1	·	·
COc1cccc(-n2c(C)c(C(C)=O)c(C(C)=O)c2C)c1	-5	-2	-2	0	15*	1	4	0
Cc1[nH]nc(SCC(=O)N2CCCCCC2)c1[N+](=O)[O-]	-34	-4	-4	2	14*	1	4	0
CC1CCCCN1S(=O)(=O)c1ccc(S(=O)(=O)N(Cc2ccccc2)Cc2ccco2)cc1 (stereo not given)	-1	6	-2	-3	13*	2	11	-1
O=C(CCCCl)Oc1ccc2cc(-c3ccc4ccccc4n3)c(=O)oc2c1	-72	8	-3	3	14*	0	13*	0
CN(CC(=O)Nc1ccccc1Br)C(=O)c1ccccc1OCc1ccc(Cl)cc1	-5	-8	-2	·	-3	0	·	·
CC1=C/C(=C\c2ccc(Br)o2)C(=O)O1	-17	-4	-9	9	-3	-1	·	·
CCCCC[C@H](O)/C=C/C1C(=O)C=C[C@H]1C/C=C\CCCC(=O)OC (stereo not given in full)	-10	-2	2	·	64*	0	80*	0
N#CC1=C(N)Oc2n[nH]c(-c3ccccc3)c2C1c1cccc(OC(=O)N2CCOCC2)c1 (stereo not given)	6	4	-10	4	28*	1	5	1
c1ccc(-n2cnnc2SCc2cn3ccccc3n2)cc1	-35	-3	-2	-3	54*	-3	2	0
NCCOc1ccc(C23CC4CC(CC(C4)C2)C3)cc1	20	5	-1	-3	27*	0	28*	14*
COc1cc(CNCC(O)c2ccccc2)ccc1OCc1ccc(Cl)nc1 (stereo not given)	19	-3	0	-1	26*	0	43*	2.3*
CCC(=O)OCCNc1cc(Sc2nccn2C)c2nonc2c1[N+](=O)[O-]	-10	4	-5	3	41*	3	21*	0
COc1ccc(NS(=O)(=O)c2cc([N+](=O)[O-])ccc2NN=Cc2ccccc2OCC(=O)O)cc1	4	19	-2	·	-6	0	·	·
